Test results as given in ChEMBL document CHEMBL4373657, “Derivatives of a new heterocyclic system - pyrano[3,4-c][1,2,4]triazolo[4,3-a]pyridines: synthesis, docking analysis and neurotropic activity” (Medchemcomm, 2019).
The source made the active and inactive calls. The rule behind the calls is not given here.

How the values were obtained:
[1] = test system: Mus musculus; assay: Anticonvulsant activity in mouse assessed as MES-induced […] seizures at 10 to 100 mg/kg, ip administered 45 mins before electrical stimulation; format: functional, organism-based
[2] = test system: Rattus norvegicus; assay: Antianxiety activity in Wistar rat assessed as vertical movement of animals at 50 mg/kg, ip measured for 5 mins by open field test; format: functional, organism-based
Method in brief: (§1)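 Male Wistar rats (120–140 g), n = 8 per compound, control and reference. Single i.p. dose of 50 mg kg–1 as a suspension in methylcarboxycellulose with Tween-80; controls received emulsifier. Daytime, natural light. Over 5 min, horizontal movements, rearings (vertical movements) and cell sniffings were counted.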

[3] = test system: Mus musculus; assay: Anticonvulsant activity in mouse assessed as MES-induced tonic seizures at 10 to 100 mg/kg, ip administered 45 mins before electrical stimulation; format: functional, organism-based
Method in brief: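 Mice, 8 per dose. Compounds given i.p. at 10, 25, 50, 75 or 100 mg kg–1 in carboxymethylcellulose/Tween-80 suspension, 45 min before maximal electroshock (50 mA, 0.2 s, 50 imp s–1); controls received emulsifier. Endpoint was prevention of the tonic-extensor phase.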

[4] = test system: Rattus norvegicus; assay: Antianxiety activity in Wistar rat assessed as increase in number of sniffing cell examinations at 50 mg/kg, ip measured for 5 mins by open field test; format: functional, organism-based; method in brief: as §1
[5] = Protection index, ratio of TD50 for neurotoxicity in ip dosed mouse to ED50 for anticonvulsant activity in ip dosed mouse; format: toxicity, organism-based; conditions: in vivo, read-out: Ratio TD50/ED50
[6] = Neurotoxicity in ip dosed mouse assessed as myorelaxation measured for 2 mins by rotarod test; format: toxicity, organism-based; conditions: in vivo
Method in brief: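 Mice were placed on a corrugated rubber-coated metal rod rotating at 5 rpm, and the number staying on for 2 min was counted. TD50 was derived by Litchfield–Wilcoxon probit analysis.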

[7] = test system: Mus musculus; assay: Sedative activity in mouse assessed as time spent in center at 50 mg/kg, ip measured for 5 mins by elevated plus maze test (reference value: 21.8 secs); format: functional
[8] = Neurotoxicity in mouse assessed as myorelaxation at 50 to 100 mg/kg, ip measured for 2 mins by rotarod test; format: toxicity, organism-based; conditions: in vivo
Method in brief: (§2)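 Mice dosed i.p. at 50–100 mg kg–1; reference drugs given at effective anticonvulsant doses. Mice were placed on a corrugated rubber-coated metal rod rotating at 5 rpm, and the number staying on for 2 min was counted. TD50 was derived by Litchfield–Wilcoxon probit analysis.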

[9] = test system: Mus musculus; assay: Antidepressant activity in mouse assessed as total time of active swimming at 5 mg/kg, ip measured for 6 mins by forced swimming test (reference value: 282 secs); format: functional
Method in brief: (§3)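 Each mouse swam in a glass container (22 cm high, 14 cm diameter) one-third filled with water, under natural light. Over 6 min, latency to first immobilization, total immobilization time and total active swimming time were recorded.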

[10] = test system: Mus musculus; assay: Antidepressant activity in mouse assessed as latent period of first immobilization at 5 mg/kg, ip measured for 6 mins by forced swimming test (reference value: 92 secs); format: functional; method in brief: as §3
[11] = test system: Mus musculus; assay: Antidepressant activity in mouse assessed as total time of immobilization at 5 mg/kg, ip measured for 6 mins by forced swimming test (reference value: 81 secs); format: functional; method in brief: as §3
[12] = test system: Mus musculus; assay: Antianxiety activity in mouse assessed as time spent in closed arms at 50 mg/kg, ip measured for 5 mins by elevated plus maze test (reference value: 278.2 secs); format: functional
[13] = test system: Rattus norvegicus; assay: Antianxiety activity in Wistar rat assessed as horizontal movement of animals at 50 mg/kg, ip measured for 5 mins by open field test; format: functional, organism-based; method in brief: as §1
[14] = test system: Mus musculus; assay: Antianxiety activity in mouse assessed as increase in time spent in open arms at 50 mg/kg, ip measured for 5 mins by elevated plus maze test; format: functional
[15] = Neurotoxicity in mouse assessed as motor coordination at 50 to 100 mg/kg, ip by rotarod test; format: toxicity, organism-based; conditions: in vivo; method in brief: as §2
[16] = Neurotoxicity in ip dosed mouse assessed as maximum tolerated dose by rotarod test; format: toxicity, organism-based; conditions: in vivo
Method in brief: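 Mice given compounds i.p. at […] to 1800 mg/kg to establish the maximal tolerated dose.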

[17] = test system: Mus musculus; assay: Anticonvulsant activity in mouse assessed as proportion of animals displaying reduction in PTZ-induced clonic seizures at 50 mg/kg, ip administered 45 mins before PTZ stimulation relative to control; format: functional; set-up: scale not given: the % may be the effect or the level left
Method in brief: (§4)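 Outbred mice (18–22 g), 8 per dose. Compounds given i.p. at 10–100 mg kg–1 as a carboxymethylcellulose/Tween-80 suspension, 45 min before s.c. pentylenetetrazole 90 mg kg–1; controls received emulsifier. Endpoint was prevention of clonic seizures. ED50 was derived by Litchfield–Wilcoxon probit analysis.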

[18] = test system: Mus musculus; assay: Anticonvulsant activity in mouse assessed as reduction in PTZ-induced clonic seizures at 25 mg/kg, ip administered 45 mins before PTZ stimulation; format: functional, organism-based; method in brief: as §4
[19] = test system: Mus musculus; assay: Anticonvulsant activity in ip dosed mouse assessed as reduction in PTZ-induced clonic seizures administered 45 mins before PTZ stimulation; format: functional; method in brief: as §4
[20] = test system: Mus musculus; assay: Anticonvulsant activity in mouse assessed as proportion of animals displaying reduction in PTZ-induced clonic seizures at 200 mg/kg, ip administered 45 mins before PTZ stimulation relative to control; format: functional; set-up: scale not given: the % may be the effect or the level left
[21] = Neurotoxicity in mouse assessed as myorelaxation at 100 to 200 mg/kg, ip measured for 2 mins by rotarod test; format: toxicity, organism-based; conditions: in vivo
Method in brief: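 Mice placed on a rubber-coated metal rod rotating at 5 rpm, dosed i.p. Count of animals able to stay on the rod for 2 min. TD50 derived by Litchfield–Wilcoxon probit analysis. Reference drugs given at effective anticonvulsant doses.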

[22] = test system: Mus musculus; assay: Antidepressant activity in mouse assessed as total time of immobilization at 2 mg/kg, ip measured for 6 mins by forced swimming test (reference value: 81 secs); format: functional
Method in brief: (§5)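 Mice swum in a glass cylinder (height 22 cm, diameter 14 cm) one-third filled with water, under natural light. Latency to first immobility, total immobility and total active swimming recorded over 6 min after i.p. dosing; controls given emulsifier.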

[23] = test system: Rattus norvegicus; assay: Antianxiety activity in Wistar rat assessed as increase in number of sniffing cell examinations at 2 mg/kg, ip measured for 5 mins by open field test; format: functional, organism-based
Method in brief: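 Male Wistar rats (120–140 g), 8 per group, dosed i.p. as suspension in carboxymethylcellulose with Tween-80; controls given emulsifier. Horizontal movements, rearings and sniffing of cells counted over 5 min in daylight with natural light.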

[24] = test system: Mus musculus; assay: Antianxiety activity in mouse assessed as increase in time spent in open arms at 2 mg/kg, ip measured for 5 mins by elevated plus maze test; format: functional
Method in brief: (§6)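 Mice placed at the junction of a raised cruciform maze (two open, two closed opposed arms) facing an open arm. Entries into and time spent in each arm and the centre recorded for 5 min by video tracking and an observer. Compound given i.p. beforehand; controls given emulsifier; P ≤ 0.05.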

[25] = test system: Mus musculus; assay: Antianxiety activity in mouse assessed as time spent in closed arms at 2 mg/kg, ip measured for 5 mins by elevated plus maze test (reference value: 278.2 secs); format: functional; method in brief: as §6
[26] = test system: Mus musculus; assay: Antidepressant activity in mouse assessed as latent period of first immobilization at 2 mg/kg, ip measured for 6 mins by forced swimming test (reference value: 92 secs); format: functional; method in brief: as §5
[27] = test system: Mus musculus; assay: Sedative activity in mouse assessed as time spent in center at 2 mg/kg, ip measured for 5 mins by elevated plus maze test (reference value: 21.8 secs); format: functional; method in brief: as §6
[28] = test system: Mus musculus; assay: Antidepressant activity in mouse assessed as total time of active swimming at 2 mg/kg, ip measured for 6 mins by forced swimming test (reference value: 282 secs); format: functional; method in brief: as §5

For `Cc1ccc(Nc2c(C#N)c3c(c4nnc(SCC(=O)N(c5ccccc5)c5ccccc5)n24)COC(C)(C)C3)cc1`, the Activity [1] was “inactive”, the Activity [2] was “inactive” and the Activity [3] was “inactive”. The Activity [4] was “Active”, the selectivity ratio [5] was 13.5 and the TD50 at 2 min [6] was 610 mg/kg. For the same molecule, the Time [7] was 58 s, the Activity [8] was “Non-Toxic” and the Time [9] was 254 s. For the same molecule, the Time [10] was 129 s, the Time [11] was 106 s and the Time [12] was 242 s. For the same molecule, the Activity [13] was “inactive”, the Time [14] was 6.2 s and the Activity [15] was “Non-Toxic”. For the same molecule, the MTD [16] was 1750 mg/kg, the Activity [17] was 60% and the “anticonvulsant activity (active/inactive)” value [18] was “Active”. It also gave an ED50 [19] of 45 mg/kg.

With `CCC1(C)CC(=O)NC1=O` (stereo not given) [ETHOSUXIMIDE] the Activity [1] was “inactive”, the Activity [20] was 60% and the Activity [21] was “Non-Toxic”. For the same molecule, the Activity [3] was “inactive” and the MTD [16] was 1000 mg/kg.

For `CN1C(=O)CN=C(c2ccccc2)c2cc(Cl)ccc21` [DIAZEPAM], the Activity [1] was “inactive”, the Activity [3] was “inactive” and the Time [22] was 24 s. For the same molecule, the Activity [23] was “Active”, the Time [24] was 57 s and the Time [25] was 257.5 s. It also gave a Time [26] of 174 s, a Time [27] of 42.5 s and a Time [28] of 336 s. It also gave an MTD [16] of 200 mg/kg and an ED50 [19] of 0.5 mg/kg.
